# Assay results: ChEMBL document CHEMBL4732237, “Discovery of 4-alkoxy-2-aryl-6,7-dimethoxyquinolines as a new class of topoisomerase I inhibitors endowed with potent in vitro anticancer activity” (2021)
# Test system: Malme-3M
# Experiment: Growth inhibition of human Malme-3M cells at 10 uM incubated for 48 hrs by sulforhodamine B assay relative to control
# Assay type: functional
# Details: read-out: GI
# Summary of the method: (§1)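 NCI one-dose screen. Cells grown in RPMI 1640 with 5% FBS and 2 mM L-glutamine, plated and incubated 24 h at 37 °C, 5% CO2. DMSO-dissolved drug added, then 48 h further incubation. Adherent cells fixed with cold TCA, suspension cells fixed after settling. Stained with 0.4% SRB, absorbance read at 515 nm. Reported as percent growth relative to no-drug control and time-zero cell number.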
row,Structure (SMILES),inhibition of growth at 10 µM [%]
1,COc1cc2nc(-c3ccc(Cl)cc3)cc(OCCCN3CCOCC3)c2cc1OC,62

# Test system: TK-10
# Experiment: Growth inhibition of human TK-10 cells at 10 uM incubated for 48 hrs by sulforhodamine B assay relative to control
# Assay type: functional
# Details: read-out: GI
# Summary of the method: (§2)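 NCI one-dose screen across a 59-line panel. Cells were grown in RPMI 1640 with 5% FBS and 2 mM L-glutamine, plated and pre-incubated 24 h, then exposed to drug for 48 h at 37 °C, 5% CO2. Adherent cells were fixed with cold TCA (10% final), stained with 0.4% SRB in 1% acetic acid and read at 515 nm. Result is percent growth relative to no-drug control and time-zero cell count.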
row,Structure (SMILES),inhibition of growth at 10 µM [%]
1,COc1cc2nc(-c3ccc(Cl)cc3)cc(OCCCN3CCOCC3)c2cc1OC,62

# Test system: MDA-MB-468
# Experiment: Growth inhibition of human MDA-MB-468 cells at 10 uM incubated for 48 hrs by sulforhodamine B assay relative to control
# Assay type: functional
# Details: read-out: GI
# Summary of the method: (§3)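 NCI-60 single-dose screen. Cells were grown in RPMI 1640 with 5% FBS and 2 mM L-glutamine and plated 24 h before drug addition. Compound was added at one concentration in DMSO-derived medium and incubated for 48 h at 37 °C in 5% CO2. Read-out was SRB protein stain at 515 nm. Result is percent growth versus the no-drug control and the time-zero cell count; values below 0 indicate lethality.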
row,Structure (SMILES),inhibition of growth at 10 µM [%]
1,COc1cc2nc(-c3ccc(Cl)cc3)cc(OCCCN3CCOCC3)c2cc1OC,62

# Test system: OVCAR-5
# Experiment: Growth inhibition of human OVCAR-5 cells at 10 uM incubated for 48 hrs by sulforhodamine B assay relative to control
# Assay type: functional
# Details: read-out: GI
# Summary of the method: as §1
row,Structure (SMILES),inhibition of growth at 10 µM [%]
1,COc1cc2nc(-c3ccc(Cl)cc3)cc(OCCCN3CCOCC3)c2cc1OC,62

# Test system: HOP-92
# Experiment: Growth inhibition of human HOP-92 cells at 10 uM incubated for 48 hrs by sulforhodamine B assay relative to control
# Assay type: functional
# Details: read-out: GI
# Summary of the method: as §3
row,Structure (SMILES),inhibition of growth at 10 µM [%]
1,COc1cc2nc(-c3ccc(Cl)cc3)cc(OCCCN3CCOCC3)c2cc1OC,62

# Test system: EKVX
# Experiment: Growth inhibition of human EKVX cells at 10 uM incubated for 48 hrs by sulforhodamine B assay relative to control
# Assay type: functional
# Details: read-out: GI
# Summary of the method: as §3
row,Structure (SMILES),inhibition of growth at 10 µM [%]
1,COc1cc2nc(-c3ccc(Cl)cc3)cc(OCCCN3CCOCC3)c2cc1OC,62

# Test system: SW-620
# Experiment: Growth inhibition of human SW-620 cells at 10 uM incubated for 48 hrs by sulforhodamine B assay relative to control
# Assay type: functional
# Details: read-out: GI
# Summary of the method: as §2
row,Structure (SMILES),inhibition of growth at 10 µM [%]
1,COc1cc2nc(-c3ccc(Cl)cc3)cc(OCCCN3CCOCC3)c2cc1OC,62

# Test system: Hs-578T
# Experiment: Growth inhibition of human HS-578T cells at 10 uM incubated for 48 hrs by sulforhodamine B assay relative to control
# Assay type: functional
# Details: read-out: GI
# Summary of the method: as §3
row,Structure (SMILES),inhibition of growth at 10 µM [%]
1,COc1cc2nc(-c3ccc(Cl)cc3)cc(OCCCN3CCOCC3)c2cc1OC,62

# Test system: SNB-19
# Experiment: Growth inhibition of human SNB-19 cells at 10 uM incubated for 48 hrs by sulforhodamine B assay relative to control
# Assay type: functional
# Details: read-out: GI
# Summary of the method: as §1
row,Structure (SMILES),inhibition of growth at 10 µM [%]
1,COc1cc2nc(-c3ccc(Cl)cc3)cc(OCCCN3CCOCC3)c2cc1OC,62

# Test system: K562
# Experiment: Growth inhibition of human K562 cells at 10 uM incubated for 48 hrs by sulforhodamine B assay relative to control
# Assay type: functional
# Details: read-out: GI
# Summary of the method: as §3
row,Structure (SMILES),inhibition of growth at 10 µM [%]
1,COc1cc2nc(-c3ccc(Cl)cc3)cc(OCCCN3CCOCC3)c2cc1OC,62

# Test system: PC-3
# Experiment: Growth inhibition of human PC-3 cells at 10 uM incubated for 48 hrs by sulforhodamine B assay relative to control
# Assay type: functional
# Details: read-out: GI
# Summary of the method: as §1
row,Structure (SMILES),inhibition of growth at 10 µM [%]
1,COc1cc2nc(-c3ccc(Cl)cc3)cc(OCCCN3CCOCC3)c2cc1OC,62

# Test system: NCI/ADR-RES
# Experiment: Growth inhibition of human NCI/ADR-RES cells at 10 uM incubated for 48 hrs by sulforhodamine B assay relative to control
# Assay type: functional
# Details: read-out: GI
# Summary of the method: as §1
row,Structure (SMILES),inhibition of growth at 10 µM [%]
1,COc1cc2nc(-c3ccc(Cl)cc3)cc(OCCCN3CCOCC3)c2cc1OC,62

# Test system: SF-268
# Experiment: Growth inhibition of human SF-268 cells at 10 uM incubated for 48 hrs by sulforhodamine B assay relative to control
# Assay type: functional
# Details: read-out: GI
# Summary of the method: as §1
row,Structure (SMILES),inhibition of growth at 10 µM [%]
1,COc1cc2nc(-c3ccc(Cl)cc3)cc(OCCCN3CCOCC3)c2cc1OC,62

# Test system: OVCAR-8
# Experiment: Growth inhibition of human OVCAR-8 cells at 10 uM incubated for 48 hrs by sulforhodamine B assay relative to control
# Assay type: functional
# Details: read-out: GI
# Summary of the method: as §1
row,Structure (SMILES),inhibition of growth at 10 µM [%]
1,COc1cc2nc(-c3ccc(Cl)cc3)cc(OCCCN3CCOCC3)c2cc1OC,62

# Test system: HOP-62
# Experiment: Growth inhibition of human HOP-62 cells at 10 uM incubated for 48 hrs by sulforhodamine B assay relative to control
# Assay type: functional
# Details: read-out: GI
# Summary of the method: as §3
row,Structure (SMILES),inhibition of growth at 10 µM [%]
1,COc1cc2nc(-c3ccc(Cl)cc3)cc(OCCCN3CCOCC3)c2cc1OC,62

# Test system: SR
# Experiment: Growth inhibition of human SR cells at 10 uM incubated for 48 hrs by sulforhodamine B assay relative to control
# Assay type: functional
# Details: read-out: GI
# Summary of the method: as §1
row,Structure (SMILES),inhibition of growth at 10 µM [%]
1,COc1cc2nc(-c3ccc(Cl)cc3)cc(OCCCN3CCOCC3)c2cc1OC,62

# Test system: BT-549
# Experiment: Growth inhibition of human BT-549 cells at 10 uM incubated for 48 hrs by sulforhodamine B assay relative to control
# Assay type: functional
# Details: read-out: GI
# Summary of the method: as §3
row,Structure (SMILES),inhibition of growth at 10 µM [%]
1,COc1cc2nc(-c3ccc(Cl)cc3)cc(OCCCN3CCOCC3)c2cc1OC,62

# Test system: SK-MEL-28
# Experiment: Growth inhibition of human SK-MEL-28 cells at 10 uM incubated for 48 hrs by sulforhodamine B assay relative to control
# Assay type: functional
# Details: read-out: GI
# Summary of the method: as §1
row,Structure (SMILES),inhibition of growth at 10 µM [%]
1,COc1cc2nc(-c3ccc(Cl)cc3)cc(OCCCN3CCOCC3)c2cc1OC,62
